Each block holds one compound with its values, some of them ahead of it.
Assays:
[1] = test system: Human immunodeficiency virus 1; assay: Antiviral activity against HIV1 NL4-3 infected in human MT2 cells measured after 3 to 4 days by luciferase reporter gene assay; format: functional, organism-based
[2] = Cytotoxicity against human MT2 cells measured after 4 days by XTT assay; format: cell-based
Procedure, shortened: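 MT-2 cell viability measured by XTT after 4 days of compound exposure, run in parallel with the antiviral assay; CC50 from n ≥ 2 determinations.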

[3] = Permeability of the compound in pH 7.4 buffer at 100 uM measured after 4 hrs by sandwich-PAMPA; format: ADME; conditions: read-out: permeability
Procedure, shortened: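 Parallel artificial membrane permeability: compound at 100 μM in donor buffer pH 7.4, permeating to acceptor through artificial membrane over 4 h; donor, acceptor and t0 solutions read by UV plate reader; triplicate.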

[4] = Stability of the compound in human liver microsomes assessed as parent compound remaining at 0.5 uM measured after 10 mins in presence of NADPH by LC-MS/MS analysis; format: ADME, Microsome; conditions: read-out: Stability
Procedure, shortened: (§1)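 CYP-mediated turnover: 0.5 μM compound with human or rat liver microsomes (1 mg/mL) in 100 mM sodium phosphate pH 7.4, 6.6 mM MgCl2, 37 °C; started with NADPH, DMSO 0.014%. Samples quenched at 0 and 10 min; parent remaining by LC-MS/MS; duplicate.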

[5] = Stability of the compound in rat liver microsomes assessed as parent compound remaining at 0.5 uM measured after 10 mins in presence of NADPH by LC-MS/MS analysis; format: ADME, Microsome; conditions: read-out: Stability; procedure, shortened: as §1
[6] = Therapeutic index, ratio of CC50 for human MT2 cells to EC50 for HIV1 NL4-3 infected in human MT2 cells; format: toxicity, cell-based; conditions: read-out: Ratio CC50/EC50
[7] = test system: Human immunodeficiency virus 1; assay: Antiviral activity against HIV1 NL4-3 infected in human MT2 cells measured after 3 to 4 days in presence of human serum albumin by luciferase reporter gene assay; format: functional, organism-based; conditions: Human immunodeficiency virus 1, NL4-3, MT2
[8] = test system: Human immunodeficiency virus 1; assay: Selectivity ratio of EC50 for HIV1 NL4-3 infected in human MT2 cells in presence of human serum albumin to EC50 for HIV1 NL4-3 infected in human MT2 cells in absence of human serum albumin; format: functional
[9] = Cmax in Sprague-Dawley rat at 1 mg/kg, iv infusion for 10 mins or 5 mg/kg, po administered via gavage by LC-MS/MS analysis; format: ADME, organism-based; conditions: in vivo
Procedure, shortened: (§2)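 Rats given iv via implanted venous cannula as 10 min infusion, or oral gavage after overnight fast; vehicle 10% dimethylacetamide/90% PEG400 for both routes. Plasma from venous-port blood, treated with CH3CN containing internal standard, analysed by LC-MS/MS; oral plasma levels followed 24 h after 5 mg/kg. Parameters by noncompartmental analysis of concentration-time data.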

[10] = Tmax in Sprague-Dawley rat at 1 mg/kg, iv infusion for 10 mins or 5 mg/kg, po administered via gavage by LC-MS/MS analysis; format: ADME, organism-based; conditions: in vivo; procedure, shortened: as §2
[11] = AUC (0 to 24 hrs) in Sprague-Dawley rat at 1 mg/kg, iv infusion for 10 mins or 5 mg/kg, po administered via gavage by LC-MS/MS analysis; format: ADME, organism-based; conditions: in vivo; procedure, shortened: as §2
[12] = Half life in Sprague-Dawley rat at 1 mg/kg, iv infusion for 10 mins or 5 mg/kg, po administered via gavage by LC-MS/MS analysis; format: ADME, organism-based; conditions: in vivo; procedure, shortened: as §2
[13] = Clearance in Sprague-Dawley rat at 1 mg/kg, iv infusion for 10 mins or 5 mg/kg, po administered via gavage by LC-MS/MS analysis; format: ADME, organism-based; conditions: in vivo; procedure, shortened: as §2
[14] = Volume of distribution at steady state in Sprague-Dawley rat at 1 mg/kg, iv infusion for 10 mins or 5 mg/kg, po administered via gavage by LC-MS/MS analysis; format: ADME, organism-based; conditions: in vivo, read-out: Vdss; procedure, shortened: as §2
[15] = Oral bioavailability in Sprague-Dawley rat at 5 mg/kg administered via gavage by LC-MS/MS analysis; format: ADME, organism-based; conditions: in vivo; procedure, shortened: as §2
[16] = molecular target: Human immunodeficiency virus type 1 integrase (Human immunodeficiency virus 1, UniProt Q7ZJM1); assay: Allosteric inhibition of [3H]-2-tert-butoxy-2-[2-methyl-4-(p-tolyl)-3-quinolyl]acetic acid binding to HIV1 integrase measured after 1 hr under dark condition by microbeta plate reader method
Procedure, shortened: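 Scintillation proximity displacement of tritiated LEDGF-site inhibitor from purified HIV-1 integrase (13 μM) premixed 1 h with PVT SPA beads (2 mg/mL); […]. Buffer 26 mM MOPS pH 7.0, 11 mM DTT, 100 mM NaCl, 20 mM MgCl2, 0.05% NP-40, 5% PEG-8000. Compounds 100 μM to 0.0512 nM, ten 5-fold dilutions. 1 h rocking, RT, dark; read after overnight; Ki derived.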

[17] = test system: Human immunodeficiency virus 1; assay: Antiviral activity against HIV1 NL4-3 harboring G140S/Q148H mutant infected in human MT2 cells measured after 3 to 4 days by luciferase reporter gene assay; format: functional, organism-based; conditions: Human immunodeficiency virus 1, NL4-3, MT2
Procedure, shortened: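 MT-2 cells (RPMI 1640, 10% heat-inactivated FBS, 10 mM HEPES pH 7.55, 2 mM L-glutamine, penicillin/streptomycin) infected with titered NL4-3 Renilla luciferase reporter virus (luciferase replacing nef) carrying integrase G140S/Q148H, with serial compound dilutions from 10 mM DMSO stock, final DMSO 1%; luciferase read after 3–4 days; EC50 from median effect equation; n ≥ 2, some n = 1.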

[18] = Human immunodeficiency virus 1, NL4-3, MT2

Human immunodeficiency virus type 1 integrase, sequence (Q7ZJM1 whole entry): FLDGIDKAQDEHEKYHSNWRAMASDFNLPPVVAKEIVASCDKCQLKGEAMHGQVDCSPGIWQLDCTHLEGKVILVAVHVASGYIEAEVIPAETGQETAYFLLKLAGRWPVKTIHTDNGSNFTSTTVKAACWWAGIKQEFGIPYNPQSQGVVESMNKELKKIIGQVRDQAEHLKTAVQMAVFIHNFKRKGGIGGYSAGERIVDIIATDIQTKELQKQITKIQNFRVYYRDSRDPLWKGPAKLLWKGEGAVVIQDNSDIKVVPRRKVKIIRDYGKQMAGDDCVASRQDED

Structure (SMILES): Cc1ccccc1-c1c(C(OC(C)(C)C)C(=O)O)c(C)nc2cc(-c3ccccc3)nn12 (centres undefined)
Ki [16]: 3.4 µM
EC50 [1, 18]: 21 µM

Structure (SMILES): Cc1nc2cc(-c3ccc(OCc4ccccc4)cc3)nn2c(-c2cc(F)c3c(c2C)CCCO3)c1C(OC(C)(C)C)C(=O)O (centres undefined)
EC50 [1, 18]: 0.06 µM
Papp at 4 h, 100 µM [3]: 31.3 ×10⁻⁶ cm/s
remaining at 10 min, 0.5 µM [4]: 84%
remaining at 10 min, 0.5 µM [5]: 79%

Structure (SMILES): Cc1ccc(Nc2c(C(OC(C)(C)C)C(=O)O)c(C)nc3cc(-c4ccccc4)nn23)cc1 (centres undefined)
Ki [16]: > 40 µM
EC50 [1, 18]: > 40 µM

Structure (SMILES): Cc1nc2cc(-c3cccc(-c4ccccc4F)c3)nn2c(-c2cc(F)c3c(c2C)CCCO3)c1[C@H](OC(C)(C)C)C(=O)O
EC50 [1, 18]: 0.003 µM
CC50 at 96 h [2]: 19.1 µM
Papp at 4 h, 100 µM [3]: 60.8 ×10⁻⁶ cm/s
remaining at 10 min, 0.5 µM [4]: 100%
remaining at 10 min, 0.5 µM [5]: 89%
selectivity ratio [6]: 6360
EC50 [7]: 0.019 µM
Ratio EC50 [8]: 6
Cmax [9]: 803 nM
Tmax [10]: 2.7 h
AUC(0-t) [11]: 4.73 µM·h
half-life [12]: 2 h
clearance [13]: 13 mL/min/kg
Vd [14]: 0.7 L/kg
bioavailability [15]: 44%

Structure (SMILES): COc1cccc(-c2c(C(OC(C)(C)C)C(=O)O)c(C)nc3cc(-c4ccccc4)nn23)c1 (centres undefined)
Ki [16]: 15.3 µM
EC50 [1, 18]: > 40 µM

Structure (SMILES): Cc1ccc(-c2c(C(OC(C)(C)C)C(N)=O)c(C)nc3cc(-c4ccccc4)nn23)cc1 (centres undefined)
EC50 [1, 18]: 18 µM

Structure (SMILES): Cc1nc2cc(-c3cccc(-c4ccccc4)c3)nn2c(-c2cc(F)c3c(c2C)CCCO3)c1C(OC(C)(C)C)C(=O)O (racemic)
EC50 [1, 18]: 0.015 µM
Papp at 4 h, 100 µM [3]: 65.2 ×10⁻⁶ cm/s
remaining at 10 min, 0.5 µM [4]: 86%
remaining at 10 min, 0.5 µM [5]: 100%
EC50 [17]: 0.01 µM

Structure (SMILES): Cc1nc2cc(-c3ccccc3)nn2c(-c2cc(F)c3c(c2C)CCCO3)c1C(OC(C)(C)C)C(=O)O (racemic)
Ki [16]: 0.17 µM
EC50 [1]: 0.21 µM
Papp at 4 h, 100 µM [3]: 21.8 ×10⁻⁶ cm/s
remaining at 10 min, 0.5 µM [4]: 93%
remaining at 10 min, 0.5 µM [5]: 97%
EC50 [17]: 0.119 µM

Structure (SMILES): Cc1nc2cc(-c3ccccc3)nn2c(-c2cc(F)c3c(c2C)CCCO3)c1C(OC(C)(C)C)C(=O)O (stereo in doubt; 15)
Ki [16]: 3.4 µM
EC50 [1]: > 40 µM

Structure (SMILES): Cc1nc2ccccc2c(-c2ccc3c4c(ccnc24)CCO3)c1[C@H](OC(C)(C)C)C(=O)O [BI-224436]
EC50 [1, 18]: 0.05 µM
CC50 at 96 h [2]: 3340 µM
selectivity ratio [6]: 66800

Structure (SMILES): Cc1nnc(C(=O)NC(C)(C)c2nc(C(=O)NCc3ccc(F)cc3)c(O)c(=O)n2C)o1 [RALTEGRAVIR]
EC50 [1, 18]: 0.002 µM
EC50 [17]: 2.42 µM

Continued, in another order:

EC50 [1, 18]: 0.006 µM
Papp at 4 h, 100 µM [3]: 76.5 ×10⁻⁶ cm/s
remaining at 10 min, 0.5 µM [4]: 99%
remaining at 10 min, 0.5 µM [5]: 99%
EC50 [7]: 0.03 µM
Cmax [9]: 1110 nM
Tmax [10]: 2.3 h
AUC(0-t) [11]: 2.99 µM·h
half-life [12]: 3 h
clearance [13]: 28 mL/min/kg
Vd [14]: 1.8 L/kg
bioavailability [15]: 59%
Structure (SMILES): COc1ccccc1-c1cccc(-c2cc3nc(C)c([C@H](OC(C)(C)C)C(=O)O)c(-c4cc(F)c5c(c4C)CCCO5)n3n2)c1
CC50 at 96 h [2]: 23.5 µM
selectivity ratio [6]: 3920
Ratio EC50 [8]: 5

EC50 [1, 18]: > 40 µM
Structure (SMILES): Cc1ccc(-c2c(C(O)C(=O)O)c(C)nc3cc(-c4ccccc4)nn23)cc1 (centres undefined)

EC50 [1, 18]: 2.3 µM
Structure (SMILES): Cc1nc2cc(-c3ccccc3)nn2c(N2CCCCCC2)c1C(OC(C)(C)C)C(=O)O (centres undefined)
Ki [16]: 0.43 µM

EC50 [1, 18]: 16 µM
Structure (SMILES): CC(C)(C)OC(C(=O)O)c1ccccc1-c1ccccc1 (centres undefined)
Ki [16]: 67 µM
CC50 at 96 h [2]: 127 µM

EC50 [1, 18]: 1.7 µM
Structure (SMILES): COc1ccc(-c2c(C(OC(C)(C)C)C(=O)O)c(C)nc3cc(-c4ccccc4)nn23)cc1 (centres undefined)
Ki [16]: 0.31 µM

EC50 [1, 18]: > 40 µM
Structure (SMILES): Cc1nc2cc(-c3ccccc3)nn2c(C)c1C(OC(C)(C)C)C(=O)O (centres undefined)
Ki [16]: > 40 µM
